According to ChEMBL document CHEMBL4765483 (J Med Chem, 2021):

Experiments:
Conditions in all cases: Cell membrane
[1] = target: Adenosine receptor A2a (Homo sapiens) (UniProt P29274); assay: Displacement of [3H]ZM2421385 from adenosine A2A receptor expressed in human HeLa cell membranes at 1 uM incubated for 30 mins by scintillation counting method
[2] = target: T1, Adenosine receptor A3 (Homo sapiens) (UniProt P0DMS8); assay: Displacement of [3H]NECA from adenosine A3 receptor expressed in human HeLa cell membranes at 1 uM incubated for 180 mins by scintillation counting method
T1 sequence (whole entry): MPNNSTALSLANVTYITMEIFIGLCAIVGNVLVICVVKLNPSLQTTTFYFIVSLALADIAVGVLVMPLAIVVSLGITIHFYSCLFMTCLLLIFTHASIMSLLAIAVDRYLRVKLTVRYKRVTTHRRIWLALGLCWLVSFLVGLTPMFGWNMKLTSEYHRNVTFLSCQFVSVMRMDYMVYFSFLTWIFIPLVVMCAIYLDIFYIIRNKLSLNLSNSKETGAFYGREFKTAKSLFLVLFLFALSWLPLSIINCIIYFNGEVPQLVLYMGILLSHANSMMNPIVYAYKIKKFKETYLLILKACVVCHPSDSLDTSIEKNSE
In short: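 hA3AR in HeLa membranes (3 pmol/mg protein) with 10 nM [3H]NECA (KD 8.7 nM); nonspecific binding with 100 μM R-PIA; incubated 180 min at 25 °C, washed, filtered, radioactivity counted.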

[3] = target: T2, Adenosine receptor A1 (Homo sapiens) (UniProt P30542); assay: Displacement of [3H]DPCPX from human adenosine A1 receptor expressed in CHO cell membranes at 1 uM incubated for 60 mins by scintillation counting method
T2 sequence (whole entry): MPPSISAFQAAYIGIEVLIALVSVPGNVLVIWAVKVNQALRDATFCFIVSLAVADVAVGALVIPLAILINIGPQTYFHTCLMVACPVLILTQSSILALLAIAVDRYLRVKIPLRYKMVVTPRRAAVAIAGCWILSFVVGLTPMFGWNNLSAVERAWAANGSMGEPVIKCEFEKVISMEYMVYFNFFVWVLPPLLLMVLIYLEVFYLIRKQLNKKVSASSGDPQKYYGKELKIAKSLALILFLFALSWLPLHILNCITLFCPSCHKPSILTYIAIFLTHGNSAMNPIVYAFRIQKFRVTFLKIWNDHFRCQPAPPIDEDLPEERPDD

[4] = target: T3, Adenosine receptor A2b (Homo sapiens) (UniProt P29275); assay: Displacement of [3H]DPCPX from human adenosine A2B receptor expressed in HEK293 cell membranes at 1 uM incubated for 30 mins by scintillation counting method
T3 sequence (whole entry): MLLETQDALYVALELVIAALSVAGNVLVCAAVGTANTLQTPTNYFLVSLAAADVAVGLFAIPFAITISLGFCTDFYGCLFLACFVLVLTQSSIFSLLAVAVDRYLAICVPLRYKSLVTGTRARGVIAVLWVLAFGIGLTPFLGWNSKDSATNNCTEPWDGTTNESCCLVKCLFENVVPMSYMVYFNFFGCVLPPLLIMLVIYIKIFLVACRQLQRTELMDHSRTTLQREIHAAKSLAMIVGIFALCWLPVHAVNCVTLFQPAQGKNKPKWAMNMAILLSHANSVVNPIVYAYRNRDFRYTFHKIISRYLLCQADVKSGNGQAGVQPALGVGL

Adenosine receptor A2a (Homo sapiens), sequence (P29274 whole entry): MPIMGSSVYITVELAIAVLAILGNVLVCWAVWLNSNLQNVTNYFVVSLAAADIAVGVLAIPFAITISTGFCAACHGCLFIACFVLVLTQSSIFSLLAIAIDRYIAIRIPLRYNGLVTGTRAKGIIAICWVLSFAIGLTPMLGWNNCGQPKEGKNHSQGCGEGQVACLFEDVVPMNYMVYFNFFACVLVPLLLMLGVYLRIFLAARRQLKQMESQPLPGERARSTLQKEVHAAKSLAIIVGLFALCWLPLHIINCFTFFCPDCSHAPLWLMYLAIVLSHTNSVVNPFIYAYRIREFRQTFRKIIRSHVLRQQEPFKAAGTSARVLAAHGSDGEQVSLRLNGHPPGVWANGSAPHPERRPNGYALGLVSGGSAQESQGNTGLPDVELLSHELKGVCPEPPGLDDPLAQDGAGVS

SMILES | inhibition [1] | inhibition [2] | inhibition [3] | inhibition [4] | inhibition ([4]; filed as antagonist)
CCC(CC)OC(=O)C1=C(C)NC(=O)NC1c1ccco1 (racemic) | 3% | 1% | 2% | 35% | 
CCOP(=O)(OCC)C1=C(C)NC(=O)NC1c1ccco1 (racemic) | 4% | 4% | 3% | 2% | 
CC1=C(C(=O)OCc2ccccc2)C(c2cccs2)NC(=O)N1C (racemic) | 3% | 18% | 50% |  | 50%
CCCOC(=O)C1=C(C)NC(=S)NC1c1ccsc1 (racemic) | 1% | 1% | 5% | 26% | 
CC(=O)C1=C(C)NC(=O)NC1c1ccoc1 (racemic) | 1% | 2% | 6% | 15% | 
CCOP(=O)(OCC)C1=C(C)NC(=O)NC1c1ccoc1 (racemic) | 8% | 2% | 1% | 3% | 
CCC(CC)OC(=O)C1=C(C)NC(=O)NC1c1cccs1 (racemic) | 4% | 1% | 13% | 6% | 
CC1=C(C(=O)OC(C)C)C(c2ccsc2)NC(=O)N1C (racemic) | 22% |  | 35% |  | 51%
CC1=C(C(=O)OCC(C)C)C(c2ccco2)NC(=O)N1C (racemic) | 3% | 23% | 13% | 4% | 
CCC(C)OC(=O)C1=C(C)NC(=O)NC1c1cccs1 (racemic) | 2% | 7% | 5% | 7% | 
CC1=C(C(=O)OC(C)(C)C)C(c2ccoc2)NC(=O)N1C (racemic) | 16% | 12% | 21% | 16% | 
COC(=O)C1=C(C)NC(=O)NC1c1cccs1 (racemic) | 1% | 3% | 6% | 19% | 
COC(=O)C1=C(C)N(C)C(=O)NC1c1cccs1 (racemic) | 49% | 15% | 30% | 17% | 
CC1=C(C(N)=O)C(c2cccs2)NC(=O)N1 (racemic) | 1% | 1% | 2% | 3% | 
CCN(CC)C(=O)C1=C(C)NC(=O)NC1c1ccco1 (racemic) | 9% | 19% | 11% | 31% | 
CC1=C(C(=O)OC(C)C)C(c2ccco2)NC(=O)N1C (racemic) | 37% |  |  |  | 
COC(=O)C1=C(C)N(C)C(=O)NC1c1ccco1 (racemic) | 1% | 9% | 45% | 31% | 
CC1=C(C(=O)SC(C)C)C(c2ccco2)NC(=O)N1 (racemic) | 2% | 1% | 5% | 22% | 
CC1=C(C(=O)SC(C)C)C(c2ccsc2)NC(=O)N1 (racemic) | 2% | 1% | 24% | 14% | 
CC1=C(C(=O)OC(C)C)[C@H](c2ccco2)NC(=S)N1 | 6% | 2% | 10% | 12% | 
CCOC(=O)C1=C(C)N(C)C(=O)NC1c1ccco1 (racemic) | 1% |  |  |  | 
CC1=C(C(=O)OC(C)C)C(c2cccs2)NC(=O)N1C (racemic) |  | 17% |  |  | 

Further lines, results first:

inhibition [1] | inhibition [2] | inhibition [3] | inhibition [4] | inhibition ([4]; filed as antagonist) | SMILES
16% | 2% | 3% | 10% |  | CC1=C(C(=O)OCc2ccccc2)C(c2ccsc2)NC(=S)N1 (racemic)
35% | 1% | 12% | 1% |  | CC1=C(C(=O)OCC(C)C)C(c2ccoc2)NC(=S)N1 (racemic)
2% | 14% | 6% | 29% |  | CCSC(=O)C1=C(C)NC(=O)NC1c1ccco1 (racemic)
1% | 1% | 1% | 10% |  | COC(=O)C1=C(C)NC(=S)NC1c1cccs1 (racemic)
1% | 4% | 3% | 2% |  | CC1=C(C(=O)NC(C)C)C(c2ccco2)NC(=O)N1 (racemic)
18% | 1% | 2% | 1% |  | CC1=C(C(N)=O)C(c2ccsc2)NC(=O)N1 (racemic)
7% | 22% | 22% | 26% |  | CC1=C(C(=O)OC(C)(C)C)C(c2cccs2)NC(=S)N1 (racemic)
3% | 1% | 4% | 1% |  | CCOP(=O)(OCC)C1=C(C)NC(=O)NC1c1ccsc1 (racemic)
20% | 1% | 9% | 1% |  | CC1=C(C(=O)OC2CCCC2)C(c2cccs2)NC(=O)N1 (racemic)
17% | 1% | 3% | 1% |  | CCNC(=O)C1=C(C)NC(=O)NC1c1ccsc1 (racemic)
3% | 2% | 8% |  | 42% | COC(=O)C1=C(C)NC(=O)NC1c1ccoc1 (racemic)
6% | 37% | 15% | 12% |  | CCN(CC)C(=O)C1=C(C)NC(=O)NC1c1ccoc1 (racemic)
3% | 2% | 1% | 6% |  | CC1=C(C(N)=O)C(c2ccoc2)NC(=O)N1 (racemic)
1% | 2% | 8% | 15% |  | CC1=C(C(=O)OCC(C)C)C(c2ccsc2)NC(=S)N1 (racemic)
5% | 7% | 15% | 7% |  | COC(=O)C1=C(C)N(C)C(=O)NC1c1ccoc1 (racemic)
2% | 4% | 1% | 12% |  | CC1=C(C(=O)OCC(C)C)C(c2cccs2)NC(S)=N1 (racemic)
1% | 4% | 9% | 1% |  | CCCOC(=O)C1=C(C)N(C)C(=O)NC1c1cccs1 (racemic)
63% | 24% | 34% |  | 45% | CC1=C(C(=O)OCc2ccccc2)C(c2cccs2)NC(=S)N1 (racemic)
 |  |  | 37% |  | CC1=C(C(=O)OC(C)C)C(c2ccoc2)NC(=O)N1C (racemic)
9% | 35% | 11% | 11% |  | CCN(CC)C(=O)C1=C(C)NC(=O)NC1c1ccsc1 (racemic)
2% | 3% | 7% | 36% |  | COC(=O)C1=C(C)NC(=O)NC1c1ccsc1 (racemic)
1% | 16% | 1% | 2% |  | CCCOC(=O)C1=C(C)N(C)C(=O)NC1c1ccoc1 (racemic)
2% | 1% | 1% | 2% |  | CCNC(=O)C1=C(C)NC(=O)NC1c1ccoc1 (racemic)
1% | 2% | 1% |  |  | CCOC(=O)C1=C(C)N(C)C(=O)NC1c1cccs1 (racemic)
 |  |  |  | 41% | CCOC(=O)C1=C(C)NC(=O)NC1c1cccs1 (racemic)
 | 3% |  |  |  | CCCOC(=O)C1=C(C)NC(=O)NC1c1ccco1 (racemic)
23% |  | 32% |  | 53% | CCOC(=O)C1=C(C)N(C)C(=O)NC1c1ccsc1 (racemic)
